Measurements: ChEMBL document CHEMBL1134473, “Synthesis and biological evaluation of pyrrolinic isosteres of rilmenidine. Discovery of cis-/trans-dicyclopropylmethyl-(4,5-dimethyl-4,5-dihydro-3H-pyrrol-2-yl)-amine (LNP 509), an I1 imidazoline receptor selective ligand with hypotensive activity” (J Med Chem, 2001)

Assay: Displacement of [3H]RX-821002 from alpha-2 adrenergic receptor of calf frontal cortex membranes
Assay type: tissue-based, Bos taurus
Outline: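 Calf frontal cortex membranes (0.5 mg protein/mL) incubated 60 min at 25 °C with 0.8 nM [3H]RX821002 plus 0.3 µM 5HT to mask 5HT1A sites, in 50 mM sodium phosphate pH 7.4, drug 10^-9 to 10^-4 M. Nonspecific binding with 10 µM phentolamine. Bound ligand separated by GF/C filtration and counted. Three experiments in triplicate; Ki by Cheng-Prusoff.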

Row | SMILES | Log Ki
1 | C1COC(NC(C2CC2)C2CC2)=N1 [RILMENIDINE] | -7.25
2 | CCC1CCC(NC(C2CC2)C2CC2)=N1 (stereo not drawn) | > -5
3 | CC1CCC(NC(C2CC2)C2CC2)=N1 (stereo not drawn) | > -5
4 | C1CN=C(NC(C2CC2)C2CC2)C1 | > -5
5 | CC1CCN=C1NC(C1CC1)C1CC1 (stereo not drawn) | > -5

Next, values leading:

Row | Log Ki | SMILES
6 | > -5 | CC1CC(NC(C2CC2)C2CC2)=NC1C (mixture of isomers)
7 | > -5 | CC1CN=C(NC(C2CC2)C2CC2)C1 (stereo not drawn)
8 | > -5 | C1CCC2N=C(NC(C3CC3)C3CC3)CC2C1 (stereo not drawn)
